iPSC survival up: increases survival of single human iPS cells; survival enhancement, % at 20 µM; AID 602274; hiPSC single-cell survival, ATPlite luminescence; 100% = ROCK inhibitor wells, 0% = DMSO; 0.044% of 360,000 active; in the data active = survival enhancement above about 18%;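 note: cells exposed to compounds for 16 hours before the ATP read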
APJ ag: activates the human apelin receptor APJ; P35414; CHO-K1 APJ PathHunter beta-arrestin, luminescence; 0% DMSO wells, 100% apelin; activation, % at 20 µM; 0.11% of 330,000 active; AID 2520;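 active = activation more than six SD over the plate average, tested at 20 µM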;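 note: 0% = DMSO alone and 100% = apelin-13 at 10 nM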
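Material: CHO-K1 APJ beta-arrestin complementation cell line; Input: cell density 1000 per well; Incubation: compound stimulation 90 min at 25 °C, detection 60 min; Signal: luminescence from split beta-galactosidase complementation, Galacton Star/Emerald II substrate; Controls: DMSO-only wells as negative, 10 nM Apelin-13 as positive control.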
APJ antagonist: blocks the human apelin receptor APJ. 0.32% of 330,000 active. P35414. CHO-K1 APJ beta-arrestin complementation, luminescence. inhibition, % at 20 µM;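 active = inhibition above about 40% at 20 µM, limit read from the data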;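 note: cells challenged with 10 nM apelin-13 agonist together with compound; plate controls were apelin-13 plus DMSO wells for no effect and DMSO wells lacking apelin-13 for full effect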
CCR6 antag: antagonists of human CCR6 receptor | CHO-K1 CCR6 PathHunter beta-arrestin, luminescence, CCL20-stimulated | 0.49% of 340,000 active | inhibition, % at 20 µM;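 active = compounds whose inhibition of the agonist-driven luminescence signal at 20 µM reaches about 50%, limit read from the data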;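 note: cells stimulated with CCL20 at 14 nM final; plate controls were DMSO with CCL20 for no effect and DMSO without agonist for full effect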
Target sequence (P51684 whole entry, looked up): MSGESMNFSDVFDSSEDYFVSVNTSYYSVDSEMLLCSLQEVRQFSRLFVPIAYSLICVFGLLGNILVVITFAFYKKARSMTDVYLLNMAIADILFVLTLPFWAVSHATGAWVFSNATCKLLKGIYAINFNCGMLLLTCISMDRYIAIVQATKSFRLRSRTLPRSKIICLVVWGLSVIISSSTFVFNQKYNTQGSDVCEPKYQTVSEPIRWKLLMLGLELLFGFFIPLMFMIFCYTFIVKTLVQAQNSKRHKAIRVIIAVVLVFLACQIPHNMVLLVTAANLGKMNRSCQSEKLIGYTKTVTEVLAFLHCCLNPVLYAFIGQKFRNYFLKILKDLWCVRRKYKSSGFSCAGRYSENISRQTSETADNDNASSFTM
CXCR6 block: inhibitors of human CXCR6 receptor | O00574 | CHO-K1 PathHunter CXCR6 beta-arrestin, luminescence | inhibition, % at 20 µM | 0.36% of 360,000 active | AID 602244; in the data active = inhibition above about 34%, passing the limit was not always enough;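 note: antagonist mode with CXCL16 agonist at 10 nM final; 0% = 10 nM CXCL16 with DMSO and 100% = unstimulated wells without agonist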
EBI2 antag: EBI2 (human) antagonism | P32249 | EBI2 beta-arrestin recruitment, luminescence, 7a,25-OHC stimulated | inhibition, % at 5 µM | 0.81% of 360,000 active | AID 651636; in the data active = inhibition above about 38%;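 note: enzyme fragment complementation signal reports receptor beta-arrestin coupling in cells; 0% = agonist plus DMSO wells and 100% = wells without agonist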
CXCR6 confirm: confirmation of human CXCR6 receptor antagonists | shares compounds with CXCR6 block | CHO-K1 CXCR6 PathHunter beta-arrestin, luminescence | inhibition, % at 20 µM | 65% of 700 active;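 active = mean inhibition over four retests above 40%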;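 note: receptor stimulated with 10 nM CXCL16 agonist; beta-galactosidase fragment complementation upon beta-arrestin recruitment to receptor; plate controls were CXCL16 plus DMSO for no effect and DMSO without CXCL16 for full effect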
The depositor's hits bear a star; . = no result given. Shown are actives, neighbours in structure and some others; about 1.5% of the full set was active somewhere.

SMILES	iPSC survival up	APJ ag	APJ antagonist	CCR6 antag	CXCR6 block	EBI2 antag	CXCR6 confirm
NN=C1c2ccccc2C(=O)C1C(=O)C(c1ccccc1)c1ccccc1 (stereo not drawn)	-2	.	.	63*	40*	0	34
Cc1ccc(C(=O)NCC(=O)OCn2nnc3ccccc3c2=O)cc1	-2	-4	4	0	1	3	.
O=[N+]([O-])c1cc(-c2ncccn2)c([N+](=O)[O-])s1	-4	-2	6	85*	56*	10	73*
CCCNC(=O)c1nnsc1S(=O)c1ccc(Cl)cc1 (stereo not drawn)	-6	-6	40	97*	87*	8	99*
Cc1cc(C)c(S(=O)(=O)/N=C2\C=C(NS(=O)(=O)c3ccccc3)C(=O)c3ccccc32)c(C)c1	0	-5	29	38	31	9	.
COc1ccc(N(CC(=O)NC2CCCC2)S(=O)(=O)c2c(C)[nH]c(=O)[nH]c2=O)cc1	0	-3	-61	7	35*	-1	8
Cc1ccc(C(=O)NCc2ccc3c(c2)OCO3)c(Cl)c1	0	.	.	.	2	-7	.
Cn1cnc([N+](=O)[O-])c1S(=O)(=O)c1ccc(Cl)cc1	-2	.	.	50	42*	3	69*
CCc1ccc(NC(=O)CS(=O)CC(=O)Nc2ccc(N3CCOCC3)cc2)cc1 (stereo not drawn)	0	-2	-8	3	2	0	.
COc1cc(C(=O)NC2CC3CCCC(C2)N3CC(=O)Nc2ccccc2)cc(OC)c1OC (stereo not drawn)	-2	-4	6	4	62*	3	69*
CCCCC[C@@H](/C=C/C1C(=O)C=C[C@H]1C/C=C\CCCC(=O)OC)OC(C)=O (stereo partly drawn)	-1	.	.	16	2	19	.
CC1Cc2ccccc2N1C(=S)NC(=O)c1cccc(Br)c1 (stereo not drawn)	1	0	24	.	48*	-3	65*
COc1ccc([C@H]2CC(=O)C=C(c3cccc(OC(F)(F)F)c3)C2)cc1	-2	-1	-6	11	7	7	.
CC(=O)Oc1c(/C=C(\C#N)C(N)=O)[nH]c2ccccc12	0	.	.	36	42*	-12	16
O=C(O)C1CCN(S(=O)(=O)c2ccc(Cl)s2)CC1	4	-2	7	5	-2	0	.
COc1ccc(N2Cc3ccc(C(=O)N/N=C\c4ccc(O)cc4O)cc3C2)cc1	.	-2	-2	.	.	.	.
COc1ccc(OCc2cc(C(=O)N3CCCC(O)C3)no2)c2ccccc12 (stereo not drawn)	1	18	-64	-3	-10	-48	.
C=CCC(C(=O)OC)(C(=O)OC)c1ccc(C(F)(F)F)cc1[N+](=O)[O-]	0	-5	-14	3	4	-2	.
CCOC(=O)c1ccc(NC(=O)c2nc(S(=O)(=O)Cc3ccccc3)ncc2Cl)cc1	20*	-3	34	89*	70*	42*	73*
Cc1ccc(NC(=O)c2nc(S(=O)(=O)Cc3ccccc3C)ncc2Cl)cc1C	0	-3	21	61*	50*	56*	60*
OC(COc1ccccc1)CN1CCN(c2ccccc2)CC1 (stereo not drawn)	7	.	.	13	-1	11	.
C/C(CCC(C)C)=N\NC(=S)NCc1ccccc1	4	-4	38	40	40*	17	30
Cc1ccc(C(=O)c2cc([N+](=O)[O-])ccc2N2CCN(C)CC2)cc1	3	-1	-6	31	59*	7	10
Cc1cc(NC(=O)CSc2nc3sc4c(c3c(=O)n2C)CCCC4)no1	-2	-1	-2	-9	5	2	.
O=C(NC(=S)N1CCN(c2c(Cl)cccc2[N+](=O)[O-])CC1)c1cccs1	1	-3	7	45	38*	13	35
SMILES	iPSC survival up	APJ ag	APJ antagonist	CCR6 antag	CXCR6 block	EBI2 antag	CXCR6 confirm
COc1ccc(-c2ccc3c(c2)C2CC3CCN2C(=O)C(C)(C)C)cc1 (stereo not drawn)	1	.	.	-2	3	16	.
C=C1C(=O)C23C(O)C1CCC2C12CCCC(C)(COC(C)=O)C1C(O)C3(O)OC2 (stereo not drawn)	-3	.	.	103*	76*	77*	95*
COCC(=O)N1CCC(c2nc3ccccc3[nH]2)CC1	-1	.	.	.	3	-8	.
Cc1cc(C)cc(C(=O)O/N=C(\N)c2ccc(Br)cc2)c1	2	6	-38	2	-8	22	.
CC1(C)C(c2ccccc2)=NC(c2ccccc2)N1O (stereo not drawn)	0	-3	8	40	14	-1	.
Cc1cccc(C)c1NC(=O)CN(C)C(=O)[C@H](C)NC(=O)c1ccco1	3	-5	-4	10	-7	1	.
N#CC(C#N)=C1C=CC=CN1/C(=C\c1ccccc1Cl)C(=O)c1ccccc1	-1	.	.	116*	93*	22	82*
COc1ccc(-c2cc(NC(C)=O)c3ncc(-c4ccc(F)cc4)n3c2)cc1OC	0	.	.	.	11	23	.
c1ccc(N2CCN(c3ccccc3)C2c2cccnc2)cc1	-2	-5	-7	15	5	2	.
CCOC(=O)C1CCCN(C(=O)c2cccc(OC(F)(F)F)c2)CC1 (stereo not drawn)	6	.	.	.	-6	-8	.
CC(Oc1ccc(Br)cc1)C(=O)Nc1nc(-c2ccccn2)cs1 (stereo not drawn)	0	-20	39	84*	93*	6	86*
O=C(Cn1ccc2ccccc2c1=O)NCCC(=O)Nc1ccc2c(c1)OCCO2	-1	-5	9	-19	-10	-7	.
CCCCN(C=O)c1c(CC)nc2ccc(C(=O)Nc3cc(-c4ccccc4)ccc3OC)cn12	-2	.	.	.	20	27	.
COc1ccc(C2=NS(=O)(=O)N(C)C(C(=O)N(C)Cc3ccccc3)=C2)cc1OC	5	-2	21	9	5	-4	.
Cc1cc2nc(N3C(=O)CNC3=S)sc2cc1C	0	-3	22	.	50*	-8	61*
CCCCOc1ccc(CN2CCSCC2)cc1	0	-4	16	6	-2	-19	.
O=C(Cn1ccc2ccccc2c1=O)NCC(=O)N1CCN(c2ccc(F)cc2)CC1	0	0	-16	5	-3	2	.
O=C(c1cccc(N2CCCC2=O)c1)N1CCN(c2cccc(Cl)c2)CC1	-1	5	12	10	-6	-6	.
O=C1C=CC(=O)N1CCCCCCCCCCN1C(=O)C=CC1=O	-4	.	.	111*	87*	26	51*
COc1ccccc1CCC(=O)N(C)CC(=O)Nc1ccc(Cl)c(C(F)(F)F)c1	2	-2	13	28	0	-16	.
CC(O)CN(CC(C)O)c1ccc2c(c1)Cc1cc([N+](=O)[O-])ccc1-2 (stereo not drawn)	2	.	.	55*	38*	10	41*
CCOc1ccccc1NC(=O)c1nc(S(=O)(=O)Cc2ccccc2)ncc1Cl	12	-9	18	51*	56*	46*	53*

Screening results from PubChem.
